In the library only some 3.3% were active in any assay of this set; here they are far more common.
HTR2A ag = agonists of mouse serotonin 5-HT2A receptor (HTR2A); CHO-K1 mHTR2A beta-arrestin complementation, luminescence; percent of 30 µM serotonin response; activation, % at 7.6 µM; 0.66% of 360,000 active; AID 624169;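 active = activation above a run cutoff, the mean activation of all tested compounds plus 3 SD, cut at about 14% in these data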;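 also: 0% = plate median of compound wells and 100% = 30 µM serotonin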
PfM18AAP inh = PfM18AAP enzyme inhibition; 1.2% of 290,000 active; inhibition, % at 7.35 µM; AID 1822; recombinant PfM18AAP, H-Glu-NHMec fluorogenic cleavage;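 active = inhibition above the campaign mean inhibition over all tested compounds plus 3 SD, cut at about 28% in these data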;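 also: 0% = plate median of test compound wells and 100% = 2 mM ZnCl2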
CendR NRP1 mod = NRP-1/CendR interaction modulation | 0.85% of 360,000 active | O14786 | FAM-RPARPAR peptide binding to NRP-1, fluorescence polarization | inhibition, % at 25 µM;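 active = inhibition or corrected inhibition above about 18%, plus a signal ratio from 0.5 to 1.5, limit read from the data, passing the limit was not always enough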
Arr AP2 block = blocks beta-arrestin peptide binding to AP2 adaptin; 0.31% of 340,000 active; inhibition, % at 10 µM; FITC-arrestin peptide / GST-AP2 beads, flow cytometry; AP2 beta2 appendage carries R879A mutation;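 active = inhibition above a set limit, near 3 SD of compounds lacking own fluorescence, cut at about 54% in these data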;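 also: plate controls were DMSO wells for no effect and 5 µM unlabelled arrestin peptide for full effect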
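Test system: GST-tagged AP2 beta2-adaptin appendage (R879A) on 4 µm glutathione beads; also added: fluorescein-tagged arrestin peptide at 50 nM final; timing: 12 min plus 1 h, RT; signal: flow cytometry, FL1 (488/535 nm); read-out: percent drop in bead-associated FITC signal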
Hep lipid drop = modulators of hepatic lipid droplet formation | AML12 mouse hepatocytes, oleate lipid droplets, BODIPY imaging | inhibition, % at 6.5 µM | AID 1656 | 0.4% of 240,000 active;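 active = lipid droplet intensity inhibited by at least 50%, with more than 500 cells counted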
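Test system: AML12 mouse liver cells; schedule: overnight exposure; technique: high-content imaging of BODIPY-stained droplets and DAPI nuclei; read-out: % inhibition of corrected integrated BODIPY droplet signal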
sPLA2-III inh = Inhibits HGIII-sPLA2 liposome hydrolysis, primary screen; Q9NZ20; QFRET BODIPY PC-A2 liposome hydrolysis, fluorescence; inhibition, % at 12.2 µM; 0.56% of 370,000 active;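 active = inhibition above mean plus 3 SD of compounds lying within the high and low control bounds, cut at about 19% in these data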;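 also: 0% = median of test compound wells and 100% = no enzyme DMSO wells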
MOR ag counter = OPRM1 agonism in mouse HTR2A counterscreen; shares compounds with HTR2A ag; U2OS OPRM1 beta-arrestin PathHunter, luminescence; DMSO 0%, DAMGO 9.3 µM 100%; activation, % at 9.3 µM; 5.3% of 2,300 active; AID 624380;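 active = mean activation above the mean of DMSO-only wells plus 3 SD, cut at about 0.5% in these data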
Target sequence (P35372 whole entry, looked up): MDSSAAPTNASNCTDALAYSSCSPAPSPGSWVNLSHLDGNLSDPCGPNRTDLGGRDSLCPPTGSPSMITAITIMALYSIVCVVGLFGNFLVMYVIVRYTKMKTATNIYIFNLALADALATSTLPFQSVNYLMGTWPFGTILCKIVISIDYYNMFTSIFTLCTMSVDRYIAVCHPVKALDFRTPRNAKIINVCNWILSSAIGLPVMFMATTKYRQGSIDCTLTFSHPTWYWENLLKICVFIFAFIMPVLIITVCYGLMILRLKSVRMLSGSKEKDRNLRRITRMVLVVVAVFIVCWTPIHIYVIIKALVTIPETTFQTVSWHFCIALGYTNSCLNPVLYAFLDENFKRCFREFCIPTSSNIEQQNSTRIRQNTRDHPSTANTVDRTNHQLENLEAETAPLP
HTR2A ag conf = mouse HTR2A agonism confirmed; CHO-K1 PathHunter beta-arrestin recruitment, luminescence; DMSO 0%, 30 µM serotonin 100%; shares compounds with HTR2A ag; 19% of 2,300 active; activation, % at 7.6 µM; AID 624381;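 active = mean activation across triplicates above the hit threshold derived in the original primary screen, cut at about 15% in these data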
Starred values were filed as active, the others as inactive; · = no result shown.

SMILES | HTR2A ag | PfM18AAP inh | CendR NRP1 mod | Arr AP2 block | Hep lipid drop | sPLA2-III inh | MOR ag counter | HTR2A ag conf
COC(=O)C1=C(C)N(C)C(=NCc2ccc3c(c2)OCO3)NC1c1cccc(C(F)(F)F)c1 (configuration not stated) | · | · | · | · | · | 8 | · | ·
Cc1ccc(C(=O)CSc2nc(C)cc(=O)[nH]2)cc1 | -4 | -9 | -1 | 5 | · | -17 | · | ·
C=CCn1c(-c2cc(OC)cc(OC)c2)n[nH]c1=S | 0 | 7 | -4 | 16 | · | 9 | · | ·
CCC1=C(OC(=O)N(CC)CC)N2C(=O)OC(=NCC3CC3)[C@]2(C)[C@H]2C1=CC[C@H]1C(=O)N(CC)C(=O)[C@H]12 | 16* | · | 8 | 1 | 2 | 4 | 0 | 0
CC(OCC(O)CNCC1COc2ccccc2O1)c1ccc(Cl)cc1 (configuration not stated) | -2 | -2 | 0 | -12 | 3 | -4 | · | ·
O=C(CCc1ccncc1)NC1CCCc2c1cnn2-c1ccc(F)cc1F (configuration not stated) | 16* | -4 | 10 | 52 | -14 | 4 | 0 | -1
CCCCCCCCCCCCN1[C@@H](CC(C)=O)c2cc(C(F)(F)F)ccc2S1(=O)=O | 1 | · | 9 | 27 | · | 1 | · | ·
O=C(Nc1c(-c2ccccc2)nc2ncccn12)c1ccccc1 | · | · | · | · | · | 1 | · | ·
O=C(Nc1ccon1)c1ccc(N2CCCCC2)c([N+](=O)[O-])c1 | -6 | -5 | 8 | 1 | -7 | 0 | · | ·
CCOC(=O)N1CCN(Cc2ccc(OCC(O)CN3CCCCC3)cc2)CC1 (configuration not stated) | 33* | 14 | 5 | -15 | 7 | 0 | 0 | 71*
COC(=O)CC(NS(=O)(=O)c1cccs1)c1ccccc1Cl (configuration not stated) | 19* | 11 | -7 | -5 | 13 | -2 | 0 | -4
Cc1nnc(SCC(=O)Nc2cc(C(C)(C)C)nn2-c2ccccc2)s1 | -3 | -3 | 6 | -2 | -12 | -2 | · | ·
CCOc1ccc(CCNC(=O)C2=C(C)C(=O)OC23CCC(C)CC3)cc1 (configuration not stated) | 16* | 2 | 2 | -2 | 16 | -6 | 0 | -3
CCN(CC)CCN(C)C1CCC(c2ccccc2)CC1 (configuration not stated) | -3 | 3 | 13 | 3 | -7 | -2 | · | ·
CCc1ccccc1NC(=O)c1cc(S(=O)(=O)N2CCc3ccccc32)cn1C | 28* | 1 | 1 | 1 | -1 | -3 | 0.7* | -2
O=C(/C=C/c1cccnc1)c1cccc(O)c1 | -4 | 20 | 2 | 20 | -1 | -2 | · | ·
CCCNC(=O)C1(C)CCCN(C(=O)c2ccccc2F)C1 (configuration not stated) | 17* | · | -7 | · | · | 2 | -1 | -3
Cc1cc(C)n2nc(SCC(=O)Nc3ccccc3)nc2n1 | -6 | -16 | -9 | 16 | 5 | 0 | · | ·
COc1cc(CNCCc2ccccc2)cc(Cl)c1OCc1ccccc1 | 20* | -5 | -3 | 5 | 13 | -16 | 1.2* | 3
COc1ccc(C(C(=O)NC2CCCC2)N(Cc2ccccc2)C(=O)c2snc(C(N)=O)c2N)cc1OC (configuration not stated) | 16* | 4 | -10 | 0 | -5 | 6 | -1 | -1
CCN(CC(=O)Nc1c(F)cccc1F)C(=O)c1ccc(N2CCCCC2)c([N+](=O)[O-])c1 | 15* | 5 | -2 | -1 | -2 | 2 | 0.7* | 8
Cc1ccc([C@H]2N[C@]3(CCCN(Cc4ccc(Br)cc4)C3=O)[C@H]3C(=O)N(Cc4ccccc4)C(=O)[C@@H]23)cc1 | 2 | · | -19 | · | · | -16 | · | ·
O=C(c1ccco1)N1CCN(Cc2ccc(F)cc2)CC1 | 20* | -1 | -7 | -10 | · | 6 | 0 | 74*
O=C1C=C(Nc2ccc(Cl)cc2)CC(c2ccco2)C1 (configuration not stated) | 10 | 10 | 1 | 3 | -3 | -4 | · | ·
Cc1sc2c(c1C)C(=O)NC(c1ccccc1F)N2 (configuration not stated) | 5 | 11 | -19 | 3 | -23 | 4 | · | ·
SMILES | HTR2A ag | PfM18AAP inh | CendR NRP1 mod | Arr AP2 block | Hep lipid drop | sPLA2-III inh | MOR ag counter | HTR2A ag conf
CN(Cc1ccccc1)S(=O)(=O)c1ccc(OCC(=O)NCc2ccccn2)cc1 | 18* | -5 | 2 | 4 | -1 | -6 | -1 | -5
S=c1[nH]nc(-c2ccccc2Cl)n1/N=C/C=C/c1ccco1 | 0 | 22 | -37 | -19 | 29 | 17 | · | ·
CCCCCCCCN1C(=O)[C@@H](CC(=O)N2CCOCC2)C[C@@]2(C(=O)OC)C1=C[C@H](C(C)C)O[C@@H]2C1CC1 | · | · | · | · | · | -2 | · | ·
CCCn1c(N)c(N(CCOC)C(=O)c2ccc(S(=O)(=O)N3CCOCC3)cc2)c(=O)[nH]c1=O | -5 | · | 9 | 21 | · | 3 | · | ·
COc1ccc(C(=O)Oc2ccc(C)cc2)cc1S(=O)(=O)N1CCOCC1 | -8 | · | -2 | · | · | -7 | · | ·
COc1ccc(CNC(=O)Cn2cc(C)c(=O)[nH]c2=O)cc1 | -4 | · | -1 | -8 | · | 4 | · | ·
CCc1cc[n+](C(C(=S)Nc2cccc(C)c2)=C([O-])c2ccc(C)c([N+](=O)[O-])c2)cc1 | 15* | · | 1 | 3 | · | 12 | -1 | -4
CC1=C(C(=O)N2CCCCCC2)CC(CC(=O)NC2CCCC2)C(=O)N1Cc1ccc(C(C)(C)C)cc1 (configuration not stated) | 15* | · | -11 | · | · | -8 | -1 | -2
COc1ccc(NC(=O)CN(C)CC(=O)NCC(=O)Nc2ccc(F)cc2)cc1 | 16* | · | -2 | -6 | · | 2 | -1 | -3
N#Cc1sc2nc3c(c(-c4ccco4)c2c1N)CCCC3 | 19* | 1 | -7 | -3 | · | -6 | 0 | 2
Cc1cc(NC(=O)CSc2ncc(C(=O)O)n2-c2ccc(F)cc2)no1 | -2 | · | 2 | 14 | · | 8 | · | ·
COC(=O)c1ccc2c(=O)n(CCN3CCOCC3)c(SCC(=O)C(C)(C)C)nc2c1 | 0 | 2 | -2 | 6 | · | 2 | · | ·
c1ccc2c(c1)ccc1nnc(-c3ccc4c(c3)OCO4)n12 | 18* | 5 | -20 | 3 | -4 | 0 | 0 | 0
O=C(N/N=C/c1cc2ccccc2nc1Cl)[C@H]1C[C@@H]1c1ccccc1 | -1 | -7 | 3 | 1 | 12 | 13 | · | ·
COc1cccc(CNCCNC(=O)c2nonc2N)c1 | 19* | -3 | -2 | -5 | · | 2 | -1 | -5
COc1ccc(-c2cnc3c(NC=O)cc(-c4ccc(S(C)(=O)=O)cc4)cn23)cc1OC | 15* | · | 0 | · | · | -9 | 0 | 12

Screening data: PubChem BioAssay, several laboratories
